Measurements: ChEMBL document CHEMBL3120161, “Antimycobacterial activity of nitrogen heterocycles derivatives: bipyridine derivatives. Part III” (Eur J Med Chem, 2014)
Converted amounts (≈) assume the structure as drawn. The source made the active and inactive calls. The calls are words filed in the database; no cut-off is given here.

What was measured:
[1] = system: Mycobacterium tuberculosis; test: Antimycobacterial activity against Mycobacterium tuberculosis H37Rv SRI 1345 after 7 days by broth microdilution assay; type: functional; settings: H37Rv SRI 1345, 168 h
[2] = system: Mycobacterium tuberculosis; test: Antimycobacterial activity against Mycobacterium tuberculosis H37Rv ATCC 27294 at 0.31 ug/ml after 7 days by microplate Alamar blue assay relative to control; type: functional; settings: H37Rv ATCC 27294, 168 h
How it was run: (§1)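 Cycle 1 HTS MABA: M. tuberculosis H37Rv ATCC 27294 in 7H12 broth, 384-well, final 1% DMSO. Ten twofold dilutions, typically 100 to 0.195 µg/mL. Amikacin controls at 0.17 and 3.20 µM; the high level serves as background for percent inhibition. 7 days at 37 °C, ~95% humidity. Fluorescence read at 535 nm excitation / 590 nm emission.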

[3] = system: Mycobacterium tuberculosis; test: Antimycobacterial activity against Mycobacterium tuberculosis H37Rv SRI 1345 incubated for 7 days under anaerobic condition measured after 7 days of recovery under gaseous condition by low oxygen recovery assay; type: functional
[4] = system: Mycobacterium tuberculosis; test: Antimycobacterial activity against Mycobacterium tuberculosis H37Rv ATCC 27294 at 0.79 ug/ml after 7 days by microplate Alamar blue assay relative to control; type: functional; settings: H37Rv ATCC 27294, 168 h; how it was run: as §1
[5] = system: Mycobacterium tuberculosis; test: Antimycobacterial activity against Mycobacterium tuberculosis H37Rv ATCC 27294 after 7 days by broth microdilution assay; type: functional; settings: H37Rv ATCC 27294, 168 h; how it was run: as §1
[6] = system: Mycobacterium tuberculosis; test: Antimycobacterial activity against Mycobacterium tuberculosis H37Rv ATCC 27294 at 3.13 ug/ml after 7 days by microplate Alamar blue assay relative to control; type: functional; settings: H37Rv ATCC 27294, 168 h; how it was run: as §1
[7] = system: Mycobacterium tuberculosis; test: Antimycobacterial activity against Mycobacterium tuberculosis H37Rv SRI 1345 infected in mouse J774A1 cells assessed as reduction in bacterial growth at 0.75 ug/ml after 7 days relative to control; type: functional, J774.A1
How it was run: (§2)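 Murine J774 macrophages in RPMI 1640 with L-glutamine and FBS, seeded at 2.0 × 10^5 per well in 10% FBS, then switched to 1% FBS. Infected 4 h with H37Rv at MOI 5; unphagocytosed bacteria washed off. Compound added at three concentrations (0.75, 7.5, 75 µg/mL) for 7 days. At 0 and 7 days cells lysed with SDS, DNase-treated and plated on 7H10 for CFU; log reduction reported.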

[8] = system: Mycobacterium tuberculosis; test: […] activity against Mycobacterium tuberculosis H37Rv SRI 1345 after 16 to 21 days; type: functional
How it was run: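 MBC, done after MIC testing in H37Rv SRI 1345: diluted aliquots from wells without macroscopic growth are plated on Middlebrook 7H10 agar and incubated 16–21 days at 37 °C. CFUs are counted. MBC is the lowest concentration giving 99.9% kill; rejection value is ≥40 colonies.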

[9] = system: Mycobacterium tuberculosis; test: Antimycobacterial activity against Mycobacterium tuberculosis H37Rv SRI 1345 infected in mouse J774A1 cells assessed as reduction in bacterial growth at 7.5 ug/ml after 7 days relative to control; type: functional, J774.A1; how it was run: as §2
[10] = Cytotoxicity against mouse J774A1 cells assessed as cell viability at 0.75 ug/ml after 7 days by MTT assay relative to control; type: cell-based, J774.A1; settings: read-out: Activity
How it was run: (§3)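 Uninfected murine J774 macrophages grown in RPMI 1640 with L-glutamine and FBS at 37 °C, 5% CO2. Cells seeded at 2.0 × 10^5 per well in 10% FBS, then switched to 1% FBS overnight. Run in parallel with the 7-day infection assay. […] Read out by MTT as percent viability.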

[11] = Cytotoxicity against mouse J774A1 cells assessed as cell viability at 7.5 ug/ml after 7 days by MTT assay relative to control; type: cell-based, J774.A1; settings: read-out: Activity; how it was run: as §3
[12] = system: Mycobacterium tuberculosis; test: Antimycobacterial activity against Mycobacterium tuberculosis H37Rv ATCC 27294 after 7 days by microplate Alamar blue assay; type: functional, organism-based; settings: H37Rv ATCC 27294, 168 h; how it was run: as §1
[13] = system: Mycobacterium tuberculosis; test: Antimycobacterial activity against Mycobacterium tuberculosis H37Rv ATCC 27294 at 6.25 ug/ml after 7 days by microplate Alamar blue assay relative to control; type: functional; settings: H37Rv ATCC 27294, 168 h; how it was run: as §1
[14] = Cytotoxicity against mouse J774A1 cells assessed as cell viability at 75 ug/ml after 7 days by MTT assay relative to control; type: cell-based, J774.A1; settings: read-out: Activity; how it was run: as §3
[15] = system: Mycobacterium tuberculosis; test: Antimycobacterial activity against Mycobacterium tuberculosis H37Rv ATCC 27294 at 12.5 to 100 ug/ml after 7 days by microplate Alamar blue assay relative to control; type: functional; how it was run: as §1
[16] = system: Mycobacterium tuberculosis; test: Antimycobacterial activity against Mycobacterium tuberculosis H37Rv SRI 1345 at MIC after 7 days by broth microdilution assay relative to control; type: functional
[17] = system: Mycobacterium tuberculosis; test: Antimycobacterial activity against Mycobacterium tuberculosis H37Rv SRI 1345 infected in mouse J774A1 cells assessed as reduction in bacterial growth at 75 ug/ml after 7 days relative to control; type: functional, J774.A1; how it was run: as §2
[18] = system: Mycobacterium tuberculosis; test: Antimycobacterial activity against Mycobacterium tuberculosis H37Rv ATCC 27294 at 50 ug/ml after 7 days by microplate Alamar blue assay relative to control; type: functional; settings: H37Rv ATCC 27294, 168 h; how it was run: as §1
[19] = system: Mycobacterium tuberculosis; test: Antimycobacterial activity against Mycobacterium tuberculosis H37Rv ATCC 27294 at 100 ug/ml after 7 days by microplate Alamar blue assay relative to control; type: functional; settings: H37Rv ATCC 27294, 168 h; how it was run: as §1
[20] = system: Mycobacterium tuberculosis; test: Antimycobacterial activity against Mycobacterium tuberculosis H37Rv ATCC 27294 at 25 ug/ml after 7 days by microplate Alamar blue assay relative to control; type: functional; settings: H37Rv ATCC 27294, 168 h; how it was run: as §1
[21] = system: Mycobacterium tuberculosis; test: Antimycobacterial activity against Mycobacterium tuberculosis H37Rv ATCC 27294 at 12.5 ug/ml after 7 days by microplate Alamar blue assay relative to control; type: functional; settings: H37Rv ATCC 27294, 168 h; how it was run: as §1
[22] = system: Mycobacterium tuberculosis; test: Antimycobacterial activity against Mycobacterium tuberculosis H37Rv ATCC 27294 at 1.56 ug/ml after 7 days by microplate Alamar blue assay relative to control; type: functional; settings: H37Rv ATCC 27294, 168 h; how it was run: as §1
[23] = system: Mycobacterium tuberculosis; test: Antimycobacterial activity against Mycobacterium tuberculosis H37Rv ATCC 27294 at 6.5 ug/ml after 7 days by microplate Alamar blue assay relative to control; type: functional; settings: H37Rv ATCC 27294, 168 h; how it was run: as §1

SMILES | inhibition at 0.79 µg/mL [4] [%] | MIC90 [5] [µM] | inhibition at 3.13 µg/mL [6] [%] | IC50 [12] [mg/L] | IC90 [12] [mg/L] | inhibition at 50 µg/mL [18] [%] | inhibition at 100 µg/mL [19] [%] | inhibition at 12.5 µg/mL [21] [%] | inhibition at 1.56 µg/mL [22] [%] | further results
CCOC(=O)c1cc(C(=O)c2ccccc2)n2ccc(-c3cc[n+](CC(=O)c4ccc(OC)cc4)cc3)cc12.[Br-] | 9.9 | 12.5 | 38.6 | 3.88 | 13.1 |  |  |  |  | MIC [1]: 2.34 mg/L; MIC90 [2]: 12.5 µM; INH [3]: 1.17 µg/mL; fold change (FC) [7]: 1.19; Activity [8]: inactive; fold change (FC) [9]: 2.65; viability at 168 h, 0.75 ug/ml [10]: 86%; viability at 168 h, 7.5 ug/ml [11]: 71%; inhibition at 6.25 µg/mL [13]: 65.1%; viability at 168 h, 75 ug/ml [14]: < 10%; inhibition (INH) [15]: 98.5%; inhibition (INH) [16]: 51%; fold change (FC) [17]: 3.11
CCOC(=O)c1cc(C#N)n2ccc(-c3ccncc3)cc12 | 8.6 | > 100 |  | 33.4 (≈ 114 µM) | 59.5 (≈ 204 µM) | 84.9 | 97.2 | 15.3 |  | inhibition at 25 µg/mL [20]: 21.5%
CCOC(=O)c1cc(C(=O)c2ccccc2)n2ccc(-c3ccncc3)cc12 |  | > 100 | 3.9 | > 100 | > 100 |  | -8.6 |  | 3 | inhibition at 6.5 µg/mL [23]: 0.2%
CCOC(=O)c1cc(C(=O)c2ccccc2)n2ccc(-c3ccn4c(C(=O)c5ccc(OC)cc5)cc(C(=O)OC)c4c3)cc12 |  | > 100 |  | > 100 | > 100 | 5.3 | -4.5 | 0.8 | -2 | 
CCOC(=O)c1cc(C(N)=O)n2ccc(-c3ccncc3)cc12 |  | > 100 |  | > 100 | > 100 | 2 | -17 | 4 | 2.8 | 
